Measured values: ChEMBL document CHEMBL1926569, “Novel (E)-1-(4-methyl-2-(alkylamino)thiazol-5-yl)-3-arylprop-2-en-1-ones as potent antimicrobial agents” (2011)
Values after ≈ are worked out from the molar mass of the structure shown.

Experiments:
Candida albicans [1] = assay: Ratio of bifonazole to compound for Candida albicans isolated from human; format: functional
Pseudomonas aeruginosa [2] = assay: Antibacterial activity against Pseudomonas aeruginosa ATCC 27853 incubated for 24 hrs followed by serial sub-cultivation for 24 hrs by microdilution; format: functional; conditions: ATCC 27853, 24 h
How it was run: (§1)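 MBC: after the 24 h LB broth microdilution (1.0 × 10⁴ CFU per well, 160 rpm), wells were serially sub-cultured into fresh broth plates and incubated a further 24 h. MBC is the lowest concentration with no visible growth, taken as 99.5% killing of the original inoculum. Duplicate, repeated three times.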

Aspergillus flavus [3] = assay: Antifungal activity against Aspergillus flavus ATCC 9643 after 72 hrs by serial dilution technique; format: functional; conditions: ATCC 9643, 72 h
How it was run: (§2)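 Modified microdilution in 96-well plates. Fungi were kept on malt agar at 4 °C. Spores were washed off in sterile 0.85% saline with 0.1% Tween 80. Compounds were dissolved at 1 mg/ml in 5% DMSO with 0.1% Tween 80 and added to malt broth with inoculum. Plates were shaken at 160 rpm for 72 h at 28 °C. Duplicate, repeated three times.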

Aspergillus niger [4] = assay: Antifungal activity against Aspergillus niger ATCC 6275 incubated for 72 hrs followed by serial sub-cultivation for 72 hrs by serial dilution technique; format: functional; conditions: ATCC 6275, 72 h
How it was run: (§3)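 MFC: material from 72 h malt broth microdilution wells was serially sub-cultured into fresh broth plates and incubated a further 72 h at 28 °C. Fungicidal concentration is taken from growth after sub-culture. Duplicate, repeated three times.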

Aspergillus niger [5] = assay: Antifungal activity against Aspergillus niger ATCC 6275 after 72 hrs by serial dilution technique; format: functional; conditions: ATCC 6275, 72 h; how it was run: as §2
Bacillus cereus [6] = assay: Antibacterial activity against clinical isolate of Bacillus cereus incubated for 24 hrs followed by serial sub-cultivation for 24 hrs by microdilution; format: functional; how it was run: as §1
Penicillium ochrochloron [7] = assay: Ratio of ketoconazole to compound for Penicillium ochrochloron ATCC 9112; format: functional
Penicillium ochrochloron [8] = assay: Antifungal activity against Penicillium ochrochloron ATCC 9112 after 72 hrs by serial dilution technique; format: functional; conditions: ATCC 9112, 72 h; how it was run: as §2
Candida albicans [9] = assay: Antifungal activity against Candida albicans isolated from human incubated for 72 hrs followed by serial sub-cultivation for 72 hrs by serial dilution technique; format: functional; how it was run: as §3
Candida albicans [10] = assay: Ratio of ketoconazole to compound for Candida albicans isolated from human; format: functional
Talaromyces funiculosus [11] = assay: Antifungal activity against Penicillium funiculosum ATCC 36839 incubated for 72 hrs followed by serial sub-cultivation for 72 hrs by serial dilution technique; format: functional; conditions: ATCC 36839, 72 h; how it was run: as §3
Aspergillus ochraceus [12] = assay: Antifungal activity against Aspergillus ochraceus ATCC 12066 after 72 hrs by serial dilution technique; format: functional; conditions: ATCC 12066, 72 h; how it was run: as §2
Trichoderma viride [13] = assay: Ratio of bifonazole to compound for Trichoderma viride IAM 5061; format: functional
Bacillus cereus [14] = assay: Antibacterial activity against clinical isolate of Bacillus cereus after 24 hrs by microdilution method; format: functional
How it was run: (§4)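 Broth microdilution in 96-well plates. Bacterial suspensions were adjusted in sterile saline to 1.0 × 10⁵ CFU/ml, prepared daily and kept at 4 °C. Compound was added to LB broth with 1.0 × 10⁴ CFU per well and shaken at 160 rpm for 24 h at […] (so in the source). MIC is the lowest concentration with no visible growth under a binocular microscope. OD655 was also read. Duplicate, repeated three times.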

Escherichia coli [15] = assay: Antibacterial activity against Escherichia coli ATCC 35210 incubated for 24 hrs followed by serial sub-cultivation for 24 hrs by microdilution; format: functional; conditions: ATCC 35210, 24 h; how it was run: as §1
Enterococcus faecalis [16] = assay: Antibacterial activity against Enterococcus faecalis isolated from human incubated for 24 hrs followed by serial sub-cultivation for 24 hrs by microdilution; format: functional; how it was run: as §1
Listeria monocytogenes [17] = assay: Antibacterial activity against Listeria monocytogenes NCTC 7973 incubated for 24 hrs followed by serial sub-cultivation for 24 hrs by microdilution; format: functional; conditions: NCTC 7973, 24 h; how it was run: as §1
Talaromyces funiculosus [18] = assay: Ratio of bifonazole to compound for Penicillium funiculosum ATCC 36839; format: functional
Penicillium ochrochloron [19] = assay: Ratio of bifonazole to compound for Penicillium ochrochloron ATCC 9112; format: functional
Trichoderma viride [20] = assay: Antifungal activity against Trichoderma viride IAM 5061 incubated for 72 hrs followed by serial sub-cultivation for 72 hrs by serial dilution technique; format: functional; conditions: IAM 5061, 72 h; how it was run: as §3
Pseudomonas aeruginosa [21] = assay: Antibacterial activity against Pseudomonas aeruginosa ATCC 27853 after 24 hrs by microdilution method; format: functional; conditions: ATCC 27853, 24 h; how it was run: as §4
Escherichia coli [22] = assay: Antibacterial activity against Escherichia coli ATCC 35210 after 24 hrs by microdilution method; format: functional; conditions: ATCC 35210, 24 h; how it was run: as §4
Aspergillus ochraceus [23] = assay: Ratio of ketoconazole to compound for Aspergillus ochraceus ATCC 12066; format: functional
Talaromyces funiculosus [24] = assay: Antifungal activity against Penicillium funiculosum ATCC 36839 after 72 hrs by serial dilution technique; format: functional; conditions: ATCC 36839, 72 h; how it was run: as §2
Trichoderma viride [25] = assay: Antifungal activity against Trichoderma viride IAM 5061 after 72 hrs by serial dilution technique; format: functional; conditions: IAM 5061, 72 h; how it was run: as §2
Staphylococcus aureus [26] = assay: Antibacterial activity against Staphylococcus aureus ATCC 6538 incubated for 24 hrs followed by serial sub-cultivation for 24 hrs by microdilution method; format: functional; conditions: ATCC 6538, 24 h; how it was run: as §1
Aspergillus ochraceus [27] = assay: Ratio of bifonazole to compound for Aspergillus ochraceus ATCC 12066; format: functional
Aspergillus ochraceus [28] = assay: Antifungal activity against Aspergillus ochraceus ATCC 12066 incubated for 72 hrs followed by serial sub-cultivation for 72 hrs by serial dilution technique; format: functional; conditions: ATCC 12066, 72 h; how it was run: as §3
Listeria monocytogenes [29] = assay: Antibacterial activity against Listeria monocytogenes NCTC 7973 after 24 hrs by microdilution method; format: functional; conditions: NCTC 7973, 24 h; how it was run: as §4
Pseudomonas aeruginosa [30] = assay: Ratio of ampicillin MIC to compound MIC for Pseudomonas aeruginosa ATCC 27853; format: functional
Enterococcus faecalis [31] = assay: Antibacterial activity against Enterococcus faecalis isolated from human after 24 hrs by microdilution method; format: functional; how it was run: as §4
Staphylococcus aureus [32] = assay: Antibacterial activity against Staphylococcus aureus ATCC 6538 after 24 hrs by microdilution method; format: functional; conditions: ATCC 6538, 24 h; how it was run: as §4
Aspergillus fumigatus [33] = assay: Antifungal activity against Aspergillus fumigatus isolated from human incubated for 72 hrs followed by serial sub-cultivation for 72 hrs by serial dilution technique; format: functional; how it was run: as §3
Micrococcus flavus [34] = assay: Antibacterial activity against Micrococcus flavus ATCC 10240 after 24 hrs by microdilution method; format: functional; conditions: ATCC 10240, 24 h; how it was run: as §4
Aspergillus flavus [35] = assay: Antifungal activity against Aspergillus flavus ATCC 9643 incubated for 72 hrs followed by serial sub-cultivation for 72 hrs by serial dilution technique; format: functional; conditions: ATCC 9643, 72 h; how it was run: as §3
Aspergillus fumigatus [36] = assay: Ratio of ketoconazole to compound for Aspergillus fumigatus isolated from human; format: functional
Aspergillus ochraceus [37] = assay: Antifungal activity against Aspergillus ochraceus after 72 hrs by serial dilution technique
Candida albicans [38] = assay: Antifungal activity against Candida albicans isolated from human after 72 hrs by serial dilution technique; format: functional; how it was run: as §2
Penicillium ochrochloron [39] = assay: Antifungal activity against Penicillium ochrochloron ATCC 9112 incubated for 72 hrs followed by serial sub-cultivation for 72 hrs by serial dilution technique; format: functional; conditions: ATCC 9112, 72 h; how it was run: as §3
Aspergillus niger [40] = assay: Ratio of bifonazole to compound for Aspergillus niger ATCC 6275; format: functional
Micrococcus flavus [41] = assay: Antibacterial activity against Micrococcus flavus ATCC 10240 incubated for 24 hrs followed by serial sub-cultivation for 24 hrs by microdilution; format: functional; conditions: ATCC 10240, 24 h; how it was run: as §1
Salmonella typhimurium [42] = assay: Antibacterial activity against Salmonella Typhimurium ATCC 13311 incubated for 24 hrs followed by serial sub-cultivation for 24 hrs by microdilution; format: functional, Salmonella enterica subsp. enterica serovar Typhimurium; conditions: Salmonella enterica, ATCC 13311, 24 h; how it was run: as §1
Salmonella typhimurium [43] = assay: Antibacterial activity against Salmonella Typhimurium ATCC 13311 after 24 hrs by microdilution method; format: functional, Salmonella enterica subsp. enterica serovar Typhimurium; conditions: Salmonella enterica, ATCC 13311, 24 h; how it was run: as §4

MIC (Aspergillus flavus [3]): 36.2 µM (≈ 10 µg/mL)
MIC (Aspergillus niger [5]): 54.3 µM (≈ 15 µg/mL)
MIC (Penicillium ochrochloron [8]): 36.2 µM (≈ 10 µg/mL)
MIC (Aspergillus ochraceus [12]): 36.2 µM (≈ 10 µg/mL)
MIC (Bacillus cereus [14]): 72.5 µM (≈ 20 µg/mL)
MIC (Pseudomonas aeruginosa [21]): 54.3 µM (≈ 15 µg/mL)
MIC (Escherichia coli [22]): 54.3 µM (≈ 15 µg/mL)
MIC (Talaromyces funiculosus [24]): 36.2 µM (≈ 10 µg/mL)
MIC (Trichoderma viride [25]): 36.2 µM (≈ 10 µg/mL)
MIC (Listeria monocytogenes [29]): 90.6 µM (≈ 25 µg/mL)
MIC (Enterococcus faecalis [31]): 54.3 µM (≈ 15 µg/mL)
MIC (Staphylococcus aureus [32]): 72.5 µM (≈ 20 µg/mL)
MIC (Micrococcus flavus [34]): 18.1 µM (≈ 5 µg/mL)
MIC (Aspergillus ochraceus [37]): 36.2 µM (≈ 10 µg/mL)
MIC (Candida albicans [38]): 51.3 µM (≈ 14.2 µg/mL)
MIC (Salmonella typhimurium [43]): 72.5 µM (≈ 20 µg/mL)
Structure (SMILES): CNc1nc(C)c(C(=O)/C=C/c2cccc(F)c2)s1
Ratio (Candida albicans [1]): 10
MBC (Pseudomonas aeruginosa [2]): 72.5 µM (≈ 20 µg/mL)
MFC (Aspergillus niger [4]): 72.5 µM (≈ 20 µg/mL)
MBC (Bacillus cereus [6]): 90.6 µM (≈ 25 µg/mL)
Ratio (Penicillium ochrochloron [7]): 10
MFC (Candida albicans [9]): 72.5 µM (≈ 20 µg/mL)
Ratio (Candida albicans [10]): 10
MFC (Talaromyces funiculosus [11]): 72.5 µM (≈ 20 µg/mL)
Ratio (Trichoderma viride [13]): 10
MBC (Escherichia coli [15]): 72.5 µM (≈ 20 µg/mL)
MBC (Enterococcus faecalis [16]): 72.5 µM (≈ 20 µg/mL)
MBC (Listeria monocytogenes [17]): 90.6 µM (≈ 25 µg/mL)
Ratio (Talaromyces funiculosus [18]): 10
Ratio (Penicillium ochrochloron [19]): 10
MFC (Trichoderma viride [20]): 72.5 µM (≈ 20 µg/mL)
Ratio (Aspergillus ochraceus [23]): 10
MBC (Staphylococcus aureus [26]): 90.6 µM (≈ 25 µg/mL)
Ratio (Aspergillus ochraceus [27]): 10
MFC (Aspergillus ochraceus [28]): 72.5 µM (≈ 20 µg/mL)
Ratio (Pseudomonas aeruginosa [30]): 10
MFC (Aspergillus fumigatus [33]): 72.5 µM (≈ 20 µg/mL)
MFC (Aspergillus flavus [35]): 90.6 µM (≈ 25 µg/mL)
Ratio (Aspergillus fumigatus [36]): 10
MFC (Penicillium ochrochloron [39]): 72.5 µM (≈ 20 µg/mL)
Ratio (Aspergillus niger [40]): 10
MBC (Micrococcus flavus [41]): 72.5 µM (≈ 20 µg/mL)
MBC (Salmonella typhimurium [42]): 90.6 µM (≈ 25 µg/mL)
